Only some compounds are listed: those with a hit (about 6.4% of all), similar ones and a draw of the others.
MPTP inh = mitochondrial permeability transition pore inhibitors, primary screen, biochemical, isolated mouse mitochondria, absorbance; Ca2+ swelling absorbance, 30 min; inhibition, % at 10 µM; 1.4% of 360,000 active;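 active means inhibition of 50% or more, scaled per plate between neutral and stimulator controls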;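 further: 0% = DMSO wells given calcium and 100% = 1 mM EGTA wells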
TbMetRS inhib = T. brucei MetRS inhibitors, primary screen, biochemical, luminescence; inhibition, % at 11.9 µM; methionyl-tRNA synthetase (Trypanosoma brucei brucei); purified T. brucei MetRS, ATP depletion, Kinase-Glo luminescence; 0.4% of 360,000 active;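 active means inhibition above a per-plate cutoff of the control wells' mean inhibition plus 3 SD, cut at about 5.5% in these data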;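 further: 0% = DMSO wells median and 100% = median of wells with control inhibitor compound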
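Dosing: 11.9 µM single point; system: parasite MetRS enzyme; technique: luminescence of leftover ATP; times: 15 min enzyme-compound preincubation, 2 h reaction, 10 min detection, 25 °C; replicates: each compound tested once; read-out basis: percent inhibition relative to median high and low control wells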
WT yeast gro inh = growth inhibition of WT strain, primary screen, mitochondrial fusion inhibitor project, WT and mutant strains, chemical genetic; mitochondrial fusion phenotypic screen; inhibition, % at 10 µM; 2.1% of 190,000 active; AID 1362, 2008; in the data active means inhibition above about 58%; tested in S. cerevisiae
CHOP inh = inhibitors of CHOP promoter induction, primary screen, cell-based, unfolded protein response, luciferase reporter. 3.8% of 220,000 active. CHO-K1 CHOP-promoter luciferase, tunicamycin-induced, 15-18 h. AID 2732, 2010. inhibition, % at 10 µM;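 active means compounds that reduced the stress-induced luciferase reporter signal by more than about 70% of percent inhibition, limit read from the data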;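 further: 0% = tunicamycin plus vehicle and 100% = wells without tunicamycin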
GRIN3A LBD mod = binders of NR3A ligand-binding domain, primary screen, biophysical, differential scanning fluorimetry, uHTS | Tm shift relative to glycine control, % at 25 µM | 2.5% of 340,000 active | NR3A LBD differential scanning fluorimetry, Tm shift; 0% = protein alone, 100% = glycine-bound protein | Glutamate receptor ionotropic, NMDA 3A (GRIN3A) ligand-binding domain;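 active means melting temperature shift of at least 10% of the positive control shift, at one fixed dose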
EBV gp42 block = Epstein-Barr virus gp42 inhibitors, primary screen, biochemical, uHTS, fluorescence polarization. inhibition, % (tested at 21.74 µM). Glycoprotein 42 (Epstein-Barr virus (strain AG876)), Q1HVG2. AID 1085, 2008. Fluorescence polarization binding assay, mP read-out. 0.42% of 220,000 active; in the data active means inhibition above about 50%
Target sequence (Q1HVG2 whole entry, looked up): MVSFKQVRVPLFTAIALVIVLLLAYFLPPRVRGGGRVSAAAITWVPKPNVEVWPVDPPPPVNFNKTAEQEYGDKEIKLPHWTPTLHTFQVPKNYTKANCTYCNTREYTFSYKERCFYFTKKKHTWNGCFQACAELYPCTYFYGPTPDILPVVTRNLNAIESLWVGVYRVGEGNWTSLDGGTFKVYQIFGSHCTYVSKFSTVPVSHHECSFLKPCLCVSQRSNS
* = called active by the depositor; . = no result shown.

SMILES	MPTP inh	TbMetRS inhib	WT yeast gro inh	CHOP inh	GRIN3A LBD mod	EBV gp42 block
O=C(Nn1c(SCc2ccc(F)cc2)nc2ccsc2c1=O)c1ccccc1	0.3	-0.4	-20.6	-30.4	-8.6	10.8
Cc1cc(C)c(S(=O)(=O)Nc2ccc3c(c2)CCC3)c(C)c1	8.0	-0.1	77.1*	84.5*	-8.6	13.3
Nc1ccc2nc(-c3cc(Cl)c(N)c(Cl)c3)[nH]c2c1	0.6	-0.6	3.3	-42.3	11.7*	-20.3
COc1ccc2nc(NC(=O)c3ccc(NS(=O)(=O)c4cccs4)cc3)sc2c1	2.9	-0.9	7.9	20.5	25.4*	-0.2
O=C(NCc1ccco1)c1cccnc1Cl	-2.1	-0.6	-10.6	13.9	-6.6	-10.8
COc1ccc(/C=N/Nc2ccc(C(=O)O)cc2)cc1Br	-0.4	-0.8	-1.6	36.1	-0.2	-13.2
CCN(CCNC(=O)c1ccc(C#N)cc1)c1cccc(C)c1	-2.9	0.5	.	.	0.2	.
CN(C)S(=O)(=O)Oc1cccc(C(=O)Nc2ccccc2Cl)c1	1.7	-0.6	30.2	-17.2	1.4	-7.9
CC(/C=N/NC(=O)c1ccc(Br)cc1)=C\c1ccccc1	2.9	-0.1	-1.4	67.7	23.3*	-14.5
CCSc1nc2sc3c(c2c(=O)[nH]1)CCc1ccccc1-3	2.1	-1.0	-2.7	83.9*	0.1	-9.2
Cc1ccc(C)n1-n1cnc2sc(-c3ccccc3)cc2c1=O	-0.6	-0.1	63.4	78.5*	-20.4	-11.4
Cc1cc(/C=C2\Cc3ccccc3C2=O)c(C)n1-c1ccccc1	1.9	-0.9	56.0	89.1*	0.7	29.1
CC(C)(C)NC(=O)C(c1ccco1)N(C(=O)Cn1nnc(-c2ccc(F)cc2)n1)c1ccccc1F (stereo not given)	-1.3	0.2	62.8*	83.6*	-13.8	-14.6
N#Cc1nc(-c2ccc(F)cc2)oc1N1CCCC1	-1.3	1.2	5.4	8.2	0.9	-9.6
COCCOC(=O)c1c(NC(=O)CN(C)c2ccccc2)sc(C(N)=O)c1C	-0.2	-0.9	-10.7	-17.2	1.9	-15.9
COc1ccc(CCNC(=O)CSc2ccc(-c3cccs3)nn2)cc1	5.9	-1.1	-9.2	3.7	29.2*	3.9
COC(=O)c1ccc(C2C(Oc3ccc(OC)cc3)C(=O)N2CCc2ccc(F)cc2)cc1 (stereo not given)	-0.2	-0.6	8.1	27.1	-1.6	-11.4
COc1cc(C(=O)Nc2nnc(C3CC3)s2)ccc1OCc1c(C)noc1C	-0.7	-0.8	6.2	10.3	0.6	-15.7
COc1ccc(N2CCN(C(=O)CNC(=O)c3cn(-c4ccccc4OC)c(=O)c4ccccc34)CC2)cc1	-0.9	0.7	2.3	14.4	-1.2	-8.1
COCc1cc(/C=N\NC(=O)Cc2ccc(Cl)cc2)ccc1OC	0.4	-0.7	-8.0	20.8	-2.7	3.1
O=C(NCc1ccc(C(F)(F)F)cc1)C1CC(c2cccc(F)c2)=NO1 (stereo not given)	-1.6	-0.3	.	12.9	2.5	0.8
C#CCOCCOCCOCCNc1nc(N2CCN(C(=O)CCCCCCCCCCNC(=O)[C@@H](CCSC)n3cc(CCO)nn3)CC2)nc(N2CCN(C(=O)CCCCCCCCCCNC(=O)[C@H]([C@@H](C)CC)n3cc(CCCCN=C(N)N)nn3)CC2)n1	-11.8	0.5	.	.	7.4	.
COC(=O)c1ccc(NC(=O)CSc2nc3[nH]ncc3c(=O)[nH]2)cc1	-1.6	-0.2	.	.	14.1*	.
Cn1c(-c2ccccc2)c(CCO)c2ccccc21	0.2	-2.2	-16.3	23.7	-574.0	10.1
O=C(CSc1nnc(C2CCCCC2)o1)N1CCCCC1	-0.9	-0.1	-27.7	11.7	-1.3	-7.3
SMILES	MPTP inh	TbMetRS inhib	WT yeast gro inh	CHOP inh	GRIN3A LBD mod	EBV gp42 block
CCCC(c1nnnn1C(C)(C)CC)N(Cc1ccco1)Cc1cc2ccc(OC)cc2[nH]c1=O (stereo not given)	-2.0	-1.2	54.5	90.6*	-5.8	-4.0
O=C(COc1ccc([N+](=O)[O-])cc1)Nc1ccc(NC(=O)c2ccccc2)cc1	-0.6	0.1	.	.	13.2*	.
CCc1ccc2[nH]c(=O)c(CN(Cc3ccccc3OC)C(=O)Nc3ccccc3OC)cc2c1	-1.7	-1.0	21.0	71.1*	0.1	-2.3
COc1ccc(C2C3=C(CC(C)(C)CC3=O)Oc3ncn(Cc4ccccc4)c(=N)c32)cc1 (stereo not given)	-2.1	-0.5	97.2*	26.2	-4.0	-20.4
COc1ccc2sc(NC(=O)NC(=O)c3c(Cl)cccc3Cl)nc2c1	4.9	-1.0	.	17.0	17.6*	-8.7
COc1ccc(C(=S)N2CCCCCC2)cc1	0.2	-0.4	5.8	-9.1	-0.3	-16.5
Cc1c(C(=O)N2CCCCC2)sc(NC(=O)c2ccco2)c1C#N	-1.4	-0.3	-13.4	-13.3	-1.8	-15.9
Cc1nc2c(c(=O)n1CCC1=CCCCC1)c1nc3ccccc3nc1n2/N=C/c1ccco1	1.9	0.9	.	30.4	-1.8	-15.2
Sc1oc(-c2ccccc2)cc1C=Nc1ccccc1	2.1	0.4	-8.0	-10.9	14.0*	0.7
CCOC(=O)c1cnn(-c2cc(C)nc3c(-c4ccc(Cl)cc4)c(C)nn23)c1N	.	.	-10.6	83.9*	.	-16.0
Cn1cnnc1SCC(=O)NC1CCCC1	0.3	0.0	.	.	2.4	.
CC(C)(C)c1ccc(NC(=O)COC(=O)c2ccc([N+](=O)[O-])s2)cc1	-0.3	-0.2	92.5*	53.5	4.9	-18.0
Oc1ccc(-c2cn3c(n2)SCC3)cc1	0.6	1.2	15.6	12.7	36.7*	-24.2
CN(C)C(CNC(=O)c1cc(Br)ccc1Cl)c1ccco1 (stereo not given)	1.9	-0.6	.	.	1.6	.
CC(NC(=O)COc1ccccc1-c1ccccc1)c1ccccc1 (stereo not given)	5.5	-0.4	70.8*	77.4*	3.0	9.9
Cc1ccc(-n2nc(C)c3c2OC(N)=C(C#N)C3c2ccoc2)cc1 (stereo not given)	6.0	-0.6	18.1	54.5	1.5	-14.4
NS(=O)(=O)c1ccc(NC(=O)c2cc(-c3cccs3)nc3ccccc23)cc1	-1.0	-0.2	10.3	67.3	1.3	-11.7
CN(C)c1ccc(NC(=O)CSc2nc(N)c(C(=O)Nc3ccc(N(C)C)cc3)s2)cc1	2.4	0.0	3.8	45.7	6.5	-22.1
CCCc1ccc(OC(=O)c2ccc(O)cc2Cl)cc1	8.2	-0.3	71.0	87.1*	16.2*	1.8
O=C(CN1C(=O)c2cccnc2C1=O)c1ccccc1	-0.2	-0.5	-3.9	38.4	0.9	-1.5
COc1ccccc1NC(=O)c1cc2ccccc2o/c1=N\O	1.2	-0.1	-12.4	0.1	-7.4	-32.5
Cc1cc(C=C2C(=O)c3ccccc3C2=O)c(C)n1-c1ccccc1	-0.3	-0.5	-16.9	84.1*	0.1	56.6*
COc1ccc(/C=C/C(=O)OCC(=O)Nc2cc(C(F)(F)F)ccc2Cl)cc1	3.1	0.2	-6.4	-1.3	2.4	-3.8
COc1ccc(C/C(N)=N/OC(=O)COc2ccccc2C)cc1	-0.1	-1.6	-9.4	5.6	11.5*	-18.9
